OX1R antag-1 = human HCRTR1 antagonism; 330,000 compounds, 0.43% hits; CHO/OX1R cells, Fluo-8 calcium fluorescence, orexin A; inhibition, % at 5 µM; O43613; AID 434989;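 active means inhibition above its plate's threshold, mean inhibition of all tested compounds on the plate plus 3 SD, cut at about 37% in these data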
TAAR1 antagonist = human TAAR1 antagonism. AID 624466. 360,000 compounds, 1.5% hits. CHO RD-HGA16 TAAR1, Fluo-8 calcium fluorescence, antagonist. inhibition, % at 3 µM;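 active means inhibition above a per-plate cutoff, the mean inhibition of test compounds on that plate plus 3 SD, cut at about 49% in these data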
Target sequence (Q96RJ0 whole entry, looked up): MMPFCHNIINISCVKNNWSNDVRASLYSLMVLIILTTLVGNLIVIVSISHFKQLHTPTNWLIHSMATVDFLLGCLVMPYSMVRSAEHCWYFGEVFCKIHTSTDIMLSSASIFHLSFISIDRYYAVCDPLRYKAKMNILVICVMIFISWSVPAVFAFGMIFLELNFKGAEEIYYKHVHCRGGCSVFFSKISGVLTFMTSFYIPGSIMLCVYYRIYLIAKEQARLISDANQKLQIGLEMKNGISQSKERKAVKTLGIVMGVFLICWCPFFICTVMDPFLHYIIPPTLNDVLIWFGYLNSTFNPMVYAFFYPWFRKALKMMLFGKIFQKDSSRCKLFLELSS
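Test system – hTAAR1-expressing CHO RD-HGA16 cells, Gα16-coupled · Also added – β-PEA at EC80 concentration, post-compound challenge · Compound – 3 µM, single point · Incubation – dye loading 75 min at 37 °C, then 30 min room temperature · Measured by – Fluo-8 intracellular calcium dye fluorescence, real-time kinetic reads · Benchmarks – vehicle and agonist controls · Replicates – singlicate, one well per test compound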
OX1R antag-2 = blocks the human orexin 1 receptor; OX1R-expressing cells, FRET antagonist read-out; inhibition, % at 6.6 µM; 330,000 compounds, 1.8% hits; in the data active means inhibition mostly above about 38%, no sharp cut-off; inactive means mostly below about 40%
GalR3 antagonist = human GalR3 antagonism | O60755 | HEK293 GalR3-CNG cAMP membrane potential fluorescence; galR3 body fused to GalR1 C-terminus | inhibition, % at 3 µM | 360,000 compounds, 0.44% hits;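 active means inhibition above the screen-wide average plus 3 SD, cut at about 13% in these data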;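 further: forskolin and galanin both at EC90 stimulate the cells; cAMP rise reported by CNG channel membrane potential dye signal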
Target sequence (O60755 1-299 limits assumed): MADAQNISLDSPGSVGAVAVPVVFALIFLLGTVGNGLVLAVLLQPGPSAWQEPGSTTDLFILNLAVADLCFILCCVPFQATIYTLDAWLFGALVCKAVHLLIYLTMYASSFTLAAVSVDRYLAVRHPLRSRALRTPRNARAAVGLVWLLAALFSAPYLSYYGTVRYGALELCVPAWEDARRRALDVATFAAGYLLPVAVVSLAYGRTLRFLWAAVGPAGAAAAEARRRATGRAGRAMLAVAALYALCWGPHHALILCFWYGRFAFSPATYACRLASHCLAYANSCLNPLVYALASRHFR
CHO parental Ca = counter-screen for OX1R antagonists: effect in parental CHO cells; parental CHO-K1, ATP-induced calcium, Fluo-8 fluorescence; inhibition, % at 5.6 µM; 330,000 compounds, 0.63% hits;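 active means inhibition above that plate's mean sample inhibition plus 3 SD, cut at about 26% in these data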
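Test system: untransfected parental CHO cell line; also added: ATP stimulus; dosing: 5.6 µM, single dose; signal: calcium-sensitive Fluo-8 fluorescence; measure: percent inhibition of ATP-evoked calcium rise, normalized to controls; benchmarks: low control ATP plus DMSO, high control DMSO only; replication: one well per compound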
TAAR1 ag = human TAAR1 agonism; Q96RJ0; CHO RD-HGA16 TAAR1, Fluo-8 calcium fluorescence; vehicle wells 0%, saturating PEA agonist 100%; activation, % at 3 µM; 360,000 compounds, 0.99% hits;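 active means activation above the mean activation of all test compounds in the run plus 3 SD, cut at about 38% in these data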
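Test system: RD-HGA16 (CHO) cells co-expressing Gα16 and hTAAR1 / Benchmarks: DMSO vehicle as 0%, PEA at EC100 as 100% / Repeats: no replicates (n 1) / Measure: % activation from peak over basal fluorescence ratio, DMSO-to-PEA scaled / Timing: 17-24 h plating, Fluo-8 75 min 37 °C, 30 min RT / Technique: kinetic Fluo-8 calcium fluorescence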
Hits are given with their value. Shown are actives, neighbours in structure and some others; about 4.2% of the full set was active somewhere.

Screening Cc1noc(C)c1COc1ccc(C(=O)OCC(N)=O)cc1 returned OX1R antag-1 inactive, TAAR1 antagonist inactive, OX1R antag-2 inactive, GalR3 antagonist inactive, CHO parental Ca inactive and TAAR1 ag inactive.
COc1ccc(CCNCc2cc(C)n(-c3ccc(OC)cc3)c2C)cc1 was read as OX1R antag-1 inactive, TAAR1 antagonist inactive, OX1R antag-2 inactive, GalR3 antagonist inactive, CHO parental Ca inactive and TAAR1 ag 45.
CC(C)n1c(CNC(=O)c2ccccc2F)nnc1SCC(=O)c1ccc(F)cc1 was read as TAAR1 antagonist inactive, GalR3 antagonist inactive and TAAR1 ag 38.8.
Screening Cc1ccc(C(=O)N2CCN(Cc3ccccc3)CC2)o1 returned OX1R antag-1 inactive, TAAR1 antagonist inactive, OX1R antag-2 inactive, GalR3 antagonist inactive, CHO parental Ca inactive and TAAR1 ag inactive.
For CN(C)Cc1c(O)ccc2cc(-c3nc4ccccc4n3C)c(=O)oc12 the results were OX1R antag-1 inactive, TAAR1 antagonist inactive, OX1R antag-2 43, GalR3 antagonist inactive, CHO parental Ca inactive and TAAR1 ag inactive.
O=S(=O)(Nc1nc2c(s1)CCCC2)c1ccc2ccccc2c1 was read as OX1R antag-1 inactive, TAAR1 antagonist inactive, OX1R antag-2 inactive, GalR3 antagonist inactive, CHO parental Ca inactive and TAAR1 ag inactive.
For OCCn1nc2c3ccccc3nc-2n(-c2ccccc2)c1=S the results were OX1R antag-1 inactive, TAAR1 antagonist inactive, OX1R antag-2 inactive, GalR3 antagonist inactive, CHO parental Ca inactive and TAAR1 ag inactive.
Cc1nc(-c2cccc(NC(=O)c3cccc(S(=O)(=O)N4CCCC4)c3)c2)cs1 was read as OX1R antag-1 inactive, TAAR1 antagonist 53, OX1R antag-2 inactive, GalR3 antagonist inactive, CHO parental Ca inactive and TAAR1 ag inactive.
Cc1cc(CSc2ccccc2)ccc1NC(=O)COc1ccccc1 was read as OX1R antag-1 inactive, TAAR1 antagonist inactive, OX1R antag-2 inactive, GalR3 antagonist inactive, CHO parental Ca inactive and TAAR1 ag inactive.
COc1ccc(C(=O)N/C(=C\c2cn(S(=O)(=O)N(C)C)c3ccccc23)C(=O)NCCN2CCOCC2)cc1 was read as OX1R antag-1 inactive, TAAR1 antagonist inactive, OX1R antag-2 inactive, GalR3 antagonist inactive, CHO parental Ca inactive and TAAR1 ag inactive.
CCN(CC)S(=O)(=O)c1cc(NC(=O)CNc2cccc(S(=O)(=O)N3CCCC3)c2)ccc1C was read as OX1R antag-1 inactive, OX1R antag-2 inactive and CHO parental Ca 45.
`CC1(C)Cc2c(sc3c2c(=N)n(Cc2ccco2)c(=O)n3Cc2ccc(F)cc2)CO1` gave OX1R antag-1 inactive, TAAR1 antagonist inactive, OX1R antag-2 inactive, GalR3 antagonist inactive, CHO parental Ca inactive and TAAR1 ag inactive.
For O=C(OCc1cc(=O)n2c(n1)sc1ccccc12)c1ccc(O)cc1 the results were OX1R antag-1 inactive, TAAR1 antagonist inactive, OX1R antag-2 53, GalR3 antagonist inactive, CHO parental Ca inactive and TAAR1 ag inactive.
`CN(CC(=O)Nc1cccc(F)c1)CC(=O)Nc1cc(S(=O)(=O)N2CCOCC2)ccc1Cl` gave OX1R antag-1 inactive, TAAR1 antagonist inactive, OX1R antag-2 inactive, GalR3 antagonist inactive, CHO parental Ca inactive and TAAR1 ag inactive.
Screening C#Cc1ccc([C@@H]2C=C(C(=O)NCc3ccccc3)O[C@H](OCc3ccc(CO)cc3)C2)cc1 returned OX1R antag-1 inactive, TAAR1 antagonist 51, OX1R antag-2 inactive, GalR3 antagonist inactive, CHO parental Ca inactive and TAAR1 ag inactive.
`O=C(/C=C/c1cc(Br)ccc1O)c1ccco1` gave OX1R antag-1 inactive, TAAR1 antagonist inactive, OX1R antag-2 inactive, GalR3 antagonist 28, CHO parental Ca inactive and TAAR1 ag inactive.
Screening CCN(CC)S(=O)(=O)N1CCC(C(=O)NCC2COc3ccccc3O2)CC1 (configuration not stated) returned OX1R antag-1 inactive, OX1R antag-2 inactive and CHO parental Ca inactive.
`Cc1ccc(-c2csc(=Nc3cccnc3)n2CCCN2CCCC2=O)cc1C` gave OX1R antag-1 inactive, TAAR1 antagonist inactive, OX1R antag-2 64.3, GalR3 antagonist inactive, CHO parental Ca inactive and TAAR1 ag inactive.
`O=S(=O)(NCc1ccc2c(c1)OCO2)c1ccc(F)cc1` gave OX1R antag-1 inactive, TAAR1 antagonist inactive, OX1R antag-2 inactive, GalR3 antagonist inactive, CHO parental Ca inactive and TAAR1 ag inactive.
Screening CCOc1ccccc1OCC(=O)Nc1cccc(S(=O)(=O)N2CCCCCC2)c1 returned OX1R antag-1 inactive, TAAR1 antagonist 58, OX1R antag-2 inactive, GalR3 antagonist inactive, CHO parental Ca inactive and TAAR1 ag inactive.
Screening Cc1cccc(/C(N)=N/OC(=O)c2cccc3ccccc23)c1 returned OX1R antag-1 inactive, TAAR1 antagonist inactive, OX1R antag-2 inactive, GalR3 antagonist inactive, CHO parental Ca inactive and TAAR1 ag inactive.
Screening CC(=O)c1ccc(N2CCN(S(=O)(=O)c3cc(-c4cc(C)no4)ccc3C(C)C)CC2)cc1 returned OX1R antag-1 inactive, TAAR1 antagonist inactive, OX1R antag-2 inactive, GalR3 antagonist inactive, CHO parental Ca inactive and TAAR1 ag inactive.
For O=C(CCCCCN1C(=O)c2ccccc2C1=O)Nc1ccc(S(=O)(=O)N2CCCCC2)cc1 the results were OX1R antag-1 inactive, TAAR1 antagonist inactive, OX1R antag-2 inactive, GalR3 antagonist inactive, CHO parental Ca inactive and TAAR1 ag inactive.
Screening CCOC(=O)CSc1nnc(-c2ccc3ncccc3c2)n1C returned OX1R antag-1 inactive, TAAR1 antagonist inactive, OX1R antag-2 inactive, GalR3 antagonist inactive, CHO parental Ca inactive and TAAR1 ag inactive.
`CCOC(=O)COc1cccc2c(=O)n(CC(=O)NCCc3ccccc3)ccc12` gave OX1R antag-1 inactive, TAAR1 antagonist inactive, OX1R antag-2 inactive, CHO parental Ca inactive and TAAR1 ag inactive.
For CN(c1ccccc1)c1ccc(/C=C/[N+](=O)[O-])cc1 the results were OX1R antag-1 78.4, TAAR1 antagonist inactive, OX1R antag-2 inactive, GalR3 antagonist inactive, CHO parental Ca 62.9 and TAAR1 ag inactive.
`Cc1ccc2nc(NC(=O)c3ccccn3)sc2c1` gave OX1R antag-1 inactive, TAAR1 antagonist inactive, OX1R antag-2 inactive, GalR3 antagonist inactive, CHO parental Ca 27 and TAAR1 ag inactive.
For COc1cccc(-c2nc(-c3ccc(NC(=O)c4cccs4)cc3)no2)c1 the results were OX1R antag-1 inactive, TAAR1 antagonist 51, OX1R antag-2 inactive, GalR3 antagonist inactive, CHO parental Ca inactive and TAAR1 ag inactive.

Compound activity from PubChem BioAssay.
